Data as given in ChEMBL document CHEMBL4270544, “Design, synthesis and biological evaluation of a novel tubulin inhibitor 7a3 targeting the colchicine binding site” (Eur J Med Chem, 2018).
Active and inactive are the calls of the source. No cut-off for these calls is given here.

Key:
MDA-MB-231 = assay: Antiproliferative activity against human MDA-MB-231 cells after 72 hrs by CCK8 assay; format: functional, cell-based; details: MDA-MB-231, 72 h
How it was run: (§1)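 CCK-8 proliferation assay with CA-4 as positive control. IC50 is the concentration giving 50% inhibition of proliferation. Mean ± SEM from three independent experiments.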

HeLa = assay: Antiproliferative activity against human HeLa cells after 72 hrs by CCK8 assay; format: functional, cell-based; how it was run: as §1
CT26 = assay: Antiproliferative activity against mouse CT26 cells after 72 hrs by CCK8 assay; format: functional, cell-based; details: CT26, 72 h; how it was run: as §1
SK-OV-3 [1] = assay: Cell cycle arrest in human SKOV3 cells assessed as accumulation at S phase at 40 nM after 24 hrs by propidium iodide staining based flow cytometry (reference value: 18.09%); format: functional
How it was run: (§2)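 SK-OV-3 cells exposed to 40, 80 or 160 nM for 24 h, with untreated cells as control. Stained with PI and analysed by flow cytometry for phase distribution. Mean ± SEM of three independent experiments; t-test against control.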

SK-OV-3 [2] = assay: Cell cycle arrest in human SKOV3 cells assessed as accumulation at G2/M phase at 80 nM after 24 hrs by propidium iodide staining based flow cytometry (reference value: 24.99%); format: functional; how it was run: as §2
SK-OV-3 [3] = assay: Cell cycle arrest in human SKOV3 cells assessed as accumulation at G0/G1 phase at 160 nM after 24 hrs by propidium iodide staining based flow cytometry (reference value: 67.79%); format: functional; how it was run: as §2
SK-OV-3 [4] = assay: Induction of apoptosis in human SKOV3 cells assessed as live cells at 40 nM after 48 hrs by Annexin-V-FITC/propidium iodide staining based flow cytometry (reference value: 94.43%); format: functional
SK-OV-3 [5] = assay: Induction of apoptosis in human SKOV3 cells assessed as early apoptotic cells at 40 nM after 48 hrs by Annexin-V-FITC/propidium iodide staining based flow cytometry (reference value: 0.97%); format: functional
SK-OV-3 [6] = assay: Induction of apoptosis in human SKOV3 cells assessed as late apoptotic cells at 80 nM after 48 hrs by Annexin-V-FITC/propidium iodide staining based flow cytometry (reference value: 3.93%); format: functional
SK-OV-3 [7] = assay: Induction of apoptosis in human SKOV3 cells assessed as necrotic cells at 80 nM after 48 hrs by Annexin-V-FITC/propidium iodide staining based flow cytometry (reference value: 0.67%); format: functional
SK-OV-3 [8] = assay: Antimigratory activity against human SKOV3 cells assessed as wound closure at 80 nM after 24 hrs by microscopy based scratch wound assay (reference value: 79.5 +/- 2.8%); format: functional
SK-OV-3 [9] = assay: Antimigratory activity against human SKOV3 cells assessed as wound closure at 160 nM after 24 hrs by microscopy based scratch wound assay (reference value: 79.5 +/- 2.8%); format: functional
SK-OV-3 [10] = assay: Antimigratory activity against human SKOV3 cells assessed as number of migrated cells at 50 nM after 24 hrs by crystal violet staining based transwell migration assay (reference value: 49.3 to 50.7); format: functional
SK-OV-3 [11] = assay: Antimigratory activity against human SKOV3 cells assessed as number of migrated cells at 25 nM after 24 hrs by crystal violet staining based transwell migration assay (reference value: 49.3 to 50.7); format: functional
SK-OV-3 [12] = assay: Antimigratory activity against human SKOV3 cells assessed as number of migrated cells at 100 nM after 24 hrs by crystal violet staining based transwell migration assay (reference value: 49.3 to 50.7); format: functional
SK-OV-3 [13] = assay: Inhibition of tubulin assembly in human SKOV3 cells assessed as disorganized spindle formation at 10 to 1000 nM after 24 hrs by DAPI staining based immunofluorescence microscopic method; format: functional, cell-based
How it was run: (§3)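 SK-OV-3 cells exposed to DMSO or 10, 100 or 1000 nM for 24 h. Fixed in methanol, stained with FITC anti-β-tubulin antibody, counterstained with DAPI, and imaged by confocal microscopy.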

SK-OV-3 [14] = assay: Inhibition of tubulin assembly in human SKOV3 cells assessed as disorganized microtubule polymerization at 10 to 1000 nM after 24 hrs by DAPI staining based immunofluorescence microscopic method; format: functional, cell-based; how it was run: as §3
Mus musculus [15] = assay: Area under the first moment curve (0 to 24 hrs) in C57 mouse at 50 mg/kg, ip administered as single dose by LC-MS/MS analysis; format: ADME, organism-based; details: in vivo
How it was run: (§4)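 Male C57 mice, one intraperitoneal dose. Blood drawn from submaxillary vein at 0, 5, 15, 30 min and 1, 2, 4, 8, 12, 24 h. Plasma measured by LC/MS/MS in MRM mode with CA-4 as internal standard. Calibration by weighted linear regression over 0.01–500 ng/mL. Parameters obtained by non-compartmental analysis.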

[16] = Terminal half life in C57 mouse at 50 mg/kg, ip administered as single dose by LC-MS/MS analysis; format: ADME, organism-based; details: in vivo, read-out: beta t1/2 (converted); how it was run: as §4
[17] = Elimination rate constant in C57 mouse at 50 mg/kg, ip administered as single dose by LC-MS/MS analysis; format: ADME, organism-based; details: in vivo; how it was run: as §4
[18] = Cmax in C57 mouse at 50 mg/kg, ip administered as single dose by LC-MS/MS analysis; format: ADME, organism-based; design: dose 50 mg/kg, route intraperitoneal; details: in vivo; how it was run: as §4
[19] = Mean residence time in C57 mouse at 50 mg/kg, ip administered as single dose by LC-MS/MS analysis; format: ADME, organism-based; details: in vivo; how it was run: as §4
Mus musculus [20] = assay: Toxicity in Balb/c mouse xenografted with human SKOV3 cells assessed as body weight loss at 50 mg/kg, ip administered every two days for three times measured during compound dosing; format: organism-based; details: in vivo
How it was run: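 Six-week-old Balb/c nude mice given subcutaneous SK-OV-3 cells in the back. Randomised into three groups at about 200 mm3 tumour size. Dosed 50 mg/kg intraperitoneally in 5% DMSO/olive oil every two days, three times; vehicle group as control. Tumour volume and body weight tracked; six animals per group, mean ± SEM, t-test.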

Mus musculus [21] = assay: Toxicity in Balb/c mouse xenografted with human SKOV3 cells assessed as pathological changes in liver at 50 mg/kg, ip administered every two days for three times by hematoxylin and eosin staining based assay; format: organism-based; details: in vivo
How it was run: (§5)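 In SK-OV-3 xenografted Balb/c nude mice dosed 50 mg/kg intraperitoneally in 5% DMSO/olive oil every two days, three times, organs were collected and examined after H&E staining.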

Mus musculus [22] = assay: Toxicity in Balb/c mouse xenografted with human SKOV3 cells assessed as pathological changes in lung at 50 mg/kg, ip administered every two days for three times by hematoxylin and eosin staining based assay; format: organism-based; details: in vivo; how it was run: as §5
Mus musculus [23] = assay: Toxicity in Balb/c mouse xenografted with human SKOV3 cells assessed as pathological changes in kidney at 50 mg/kg, ip administered every two days for three times by hematoxylin and eosin staining based assay; format: organism-based; details: in vivo; how it was run: as §5
SK-OV-3 [24] = assay: Cell cycle arrest in human SKOV3 cells assessed as accumulation at G2/M phase at 160 nM after 24 hrs by propidium iodide staining based flow cytometry (reference value: 14.12%)

CCOc1ccc(-c2cn(C)nc2-c2cc(OC)c(OC)c(OC)c2)cc1
IC50 (MDA-MB-231): 31 nM
IC50 (HeLa): 32.8 nM
IC50 (CT26): 58 nM
Activity (SK-OV-3 [1]): 20.99%
Activity (SK-OV-3 [2]): 34.65%
Activity (SK-OV-3 [3]): 8.05%
Activity (SK-OV-3 [4]): 91.03%
Activity (SK-OV-3 [5]): 1.35%
Activity (SK-OV-3 [6]): 18.67%
Activity (SK-OV-3 [7]): 2.72%
Activity (SK-OV-3 [8]): 44.3%
Activity (SK-OV-3 [9]): 32.1%
Activity (SK-OV-3 [10]): 21.7
Activity (SK-OV-3 [11]): 27.3
Activity (SK-OV-3 [12]): 18.3
inhibition (SK-OV-3 [13]): Active
inhibition (SK-OV-3 [14]): Active
AUMC (Mus musculus [15]): 1498 hr.hr.ng/ml
half-life [16]: 1.67 h
k el [17]: 0.000117 s⁻¹
Cmax [18]: 882 ng/mL
MRT [19]: 1.51 h
Activity (Mus musculus [20]): Non-Toxic
Activity (Mus musculus [21]): Non-Toxic
Activity (Mus musculus [22]): Non-Toxic
Activity (Mus musculus [23]): Non-Toxic
Activity (SK-OV-3 [24]): 65.79%
